Experimental data from ChEMBL document CHEMBL3244011, “(Aryloxy)[p-(aryloxy)phenyl]- and (aryloxy)[p-(arylthio)phenyl]acetic acids and esters as hypolipidemic agents” (1979).

Columns and labels:
Type in all cases: functional
Design in all cases: scale not given: the % may be the effect or the level left
Rattus norvegicus [1] = experiment: Hypolipidemic activity in COBBS-CD rat assessed as reduction in serum sterol level at 0.1% administered with chow diet after 5 days relative to control
Method in brief: (§1)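 Male COBBS-CD rats, four per treated group and eight per control group. The compound was mixed into ground rat chow at 0.1, 0.03 or 0.01% w/w (about 100, 30 and 10 mg/kg). Control chow received only the mixing solvent (methanol-chloroform 1:3 v/v). Food and water were ad libitum for 5 days, then rats were decapitated and blood collected. Serum sterols were measured by an automated method and expressed relative to controls; ± values are SD.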

Rattus norvegicus [2] = experiment: Hypolipidemic activity in COBBS-CD rat assessed as reduction in serum sterol level at 0.03% administered with chow diet after 5 days relative to control; method in brief: as §1
Rattus norvegicus [3] = experiment: Hypolipidemic activity in COBBS-CD rat assessed as reduction in serum sterol level at 0.01% administered with chow diet after 5 days relative to control; method in brief: as §1
Rattus norvegicus [4] = experiment: Hypolipidemic activity in COBBS-CD rat assessed as reduction in serum triglyceride level at 0.1% administered with chow diet after 5 days relative to control
Method in brief: (§2)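 The compound was given in ground chow at 0.1, 0.03 or 0.01% w/w (about 100, 30 and 10 mg/kg) to male COBBS-CD rats (n=4; solvent-chow controls n=8) for 5 days ad libitum. Rats were killed by decapitation and blood collected. Serum triglycerides were assayed by an automated method and compared with controls; ± values are SD.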

Rattus norvegicus [5] = experiment: Hypolipidemic activity in COBBS-CD rat assessed as reduction in serum triglyceride level at 0.03% administered with chow diet after 5 days relative to control; method in brief: as §2
Rattus norvegicus [6] = experiment: Hypolipidemic activity in COBBS-CD rat assessed as reduction in serum triglyceride level at 0.01% administered with chow diet after 5 days relative to control; method in brief: as §2

COC(=O)C(Oc1ccc(Cl)cc1)c1ccc(Sc2ccccc2)cc1 (configuration not stated)
Activity (Rattus norvegicus [1]): 6%
Activity (Rattus norvegicus [2]): 6%
Activity (Rattus norvegicus [3]): 6%
Activity (Rattus norvegicus [4]): 30%
Activity (Rattus norvegicus [5]): 47%
Activity (Rattus norvegicus [6]): 41%

O=C(OCC(O)CO)C(Oc1ccc(Cl)cc1)c1ccc(Oc2ccc(Cl)cc2)cc1 (configuration not stated)
Activity (Rattus norvegicus [1]): 39%
Activity (Rattus norvegicus [2]): 27%
Activity (Rattus norvegicus [3]): 13%
Activity (Rattus norvegicus [4]): 63%
Activity (Rattus norvegicus [5]): 53%
Activity (Rattus norvegicus [6]): 24%

COC(=O)C(Oc1ccc(C(C)(C)C)cc1)c1ccc(Oc2ccc(Cl)cc2)cc1 (configuration not stated)
Activity (Rattus norvegicus [1]): 20%
Activity (Rattus norvegicus [2]): 20%
Activity (Rattus norvegicus [3]): 27%
Activity (Rattus norvegicus [4]): 57%
Activity (Rattus norvegicus [5]): 53%
Activity (Rattus norvegicus [6]): 41%

COC(=O)C(Oc1ccc(C(C)(C)C)cc1)c1ccc(Oc2ccc([N+](=O)[O-])cc2)cc1 (configuration not stated)
Activity (Rattus norvegicus [1]): 10%
Activity (Rattus norvegicus [2]): -4%
Activity (Rattus norvegicus [3]): -3%
Activity (Rattus norvegicus [4]): 51%
Activity (Rattus norvegicus [5]): 40%
Activity (Rattus norvegicus [6]): 34%

COC(=O)C(C)(Oc1ccc(Cl)cc1)c1ccc(Oc2ccc(Cl)cc2)cc1 (configuration not stated)
Activity (Rattus norvegicus [1]): 39%
Activity (Rattus norvegicus [2]): 14%
Activity (Rattus norvegicus [3]): 9%
Activity (Rattus norvegicus [4]): 63%
Activity (Rattus norvegicus [5]): 44%
Activity (Rattus norvegicus [6]): 39%

COC(=O)C(Oc1ccc(C(C)(C)C)cc1)c1ccc(Oc2ccc(NC(C)=O)cc2)cc1 (configuration not stated)
Activity (Rattus norvegicus [1]): 16%
Activity (Rattus norvegicus [2]): 18%
Activity (Rattus norvegicus [3]): 5%
Activity (Rattus norvegicus [4]): 55%
Activity (Rattus norvegicus [5]): 50%
Activity (Rattus norvegicus [6]): 44%

COC(=O)C(Oc1cccc(-c2ccccc2)c1)c1ccc(Oc2ccc(Cl)cc2)cc1 (configuration not stated)
Activity (Rattus norvegicus [1]): 28%
Activity (Rattus norvegicus [2]): 21%
Activity (Rattus norvegicus [3]): 8%
Activity (Rattus norvegicus [4]): 66%
Activity (Rattus norvegicus [5]): 45%
Activity (Rattus norvegicus [6]): 38%

COC(=O)C(Oc1ccc(C(C)(C)C)cc1)c1ccc(Oc2ccc(Cl)c3ccccc23)cc1 (configuration not stated)
Activity (Rattus norvegicus [1]): 23%
Activity (Rattus norvegicus [2]): 24%
Activity (Rattus norvegicus [3]): 16%
Activity (Rattus norvegicus [4]): 56%
Activity (Rattus norvegicus [5]): 39%
Activity (Rattus norvegicus [6]): 29%

COC(=O)C(Oc1ccc(Cl)cc1)c1ccc([S+]([O-])c2ccc(Cl)cc2)cc1 (configuration not stated)
Activity (Rattus norvegicus [1]): 31%
Activity (Rattus norvegicus [2]): 11%
Activity (Rattus norvegicus [3]): 15%
Activity (Rattus norvegicus [4]): 55%
Activity (Rattus norvegicus [5]): 35%
Activity (Rattus norvegicus [6]): 12%

COC(=O)C(Oc1ccc(OCc2ccccc2)cc1)c1ccc(Oc2ccc(Cl)cc2)cc1 (configuration not stated)
Activity (Rattus norvegicus [1]): 30%
Activity (Rattus norvegicus [2]): 26%
Activity (Rattus norvegicus [3]): 13%
Activity (Rattus norvegicus [4]): 57%
Activity (Rattus norvegicus [5]): 37%
Activity (Rattus norvegicus [6]): 29%

COC(=O)C(Oc1ccc2ccccc2c1)c1ccc(Oc2ccc(Cl)cc2)cc1 (configuration not stated)
Activity (Rattus norvegicus [1]): 32%
Activity (Rattus norvegicus [2]): 15%
Activity (Rattus norvegicus [3]): 10%
Activity (Rattus norvegicus [4]): 55%
Activity (Rattus norvegicus [5]): 44%
Activity (Rattus norvegicus [6]): 32%

COC(=O)C(Oc1cccc(Cl)c1)c1ccc(Oc2ccc(Cl)cc2)cc1 (configuration not stated)
Activity (Rattus norvegicus [1]): 19%
Activity (Rattus norvegicus [2]): 11%
Activity (Rattus norvegicus [3]): -3%
Activity (Rattus norvegicus [4]): 50%
Activity (Rattus norvegicus [5]): 22%
Activity (Rattus norvegicus [6]): 13%

COC(=O)C(Oc1ccc(Cl)cc1)c1ccc(Oc2ccccc2)cc1 (configuration not stated)
Activity (Rattus norvegicus [1]): 13%
Activity (Rattus norvegicus [2]): 3%
Activity (Rattus norvegicus [3]): 19%
Activity (Rattus norvegicus [4]): 58%
Activity (Rattus norvegicus [5]): 56%
Activity (Rattus norvegicus [6]): 62%

COC(=O)C(Oc1ccc(Cl)cc1)(C(=O)OC)c1ccc(Oc2ccc(Cl)cc2)cc1
Activity (Rattus norvegicus [1]): 32%
Activity (Rattus norvegicus [2]): 25%
Activity (Rattus norvegicus [3]): 9%
Activity (Rattus norvegicus [4]): 63%
Activity (Rattus norvegicus [5]): 48%
Activity (Rattus norvegicus [6]): -2%

COC(=O)C(Oc1ccc(F)cc1)c1ccc(Oc2cccc(C(F)(F)F)c2)cc1 (configuration not stated)
Activity (Rattus norvegicus [1]): 32%
Activity (Rattus norvegicus [2]): 6%
Activity (Rattus norvegicus [3]): 4%
Activity (Rattus norvegicus [4]): 48%
Activity (Rattus norvegicus [5]): 27%
Activity (Rattus norvegicus [6]): 45%

COC(=O)C(Oc1cc(C)c(Cl)c(C)c1)c1ccc(Oc2ccc(Cl)cc2)cc1 (configuration not stated)
Activity (Rattus norvegicus [1]): 21%
Activity (Rattus norvegicus [2]): 22%
Activity (Rattus norvegicus [3]): 0%
Activity (Rattus norvegicus [4]): 66%
Activity (Rattus norvegicus [5]): 49%
Activity (Rattus norvegicus [6]): 33%

COC(=O)C(Oc1ccc(Cl)cc1)c1ccc(Oc2cccc(C(F)(F)F)c2)cc1 (configuration not stated)
Activity (Rattus norvegicus [1]): 32%
Activity (Rattus norvegicus [2]): 31%
Activity (Rattus norvegicus [3]): 8%
Activity (Rattus norvegicus [4]): 50%
Activity (Rattus norvegicus [5]): 47%
Activity (Rattus norvegicus [6]): 35%

COC(=O)C(Oc1ccc(C2CCCCC2)cc1)c1ccc(Oc2ccc(Cl)cc2)cc1 (configuration not stated)
Activity (Rattus norvegicus [1]): 51%
Activity (Rattus norvegicus [2]): 21%
Activity (Rattus norvegicus [3]): 20%
Activity (Rattus norvegicus [4]): 66%
Activity (Rattus norvegicus [5]): 47%
Activity (Rattus norvegicus [6]): 37%

COC(=O)C(Oc1ccc(F)cc1)c1ccc(Oc2ccc(C#N)cc2)cc1 (configuration not stated)
Activity (Rattus norvegicus [1]): 33%
Activity (Rattus norvegicus [2]): 19%
Activity (Rattus norvegicus [3]): 13%
Activity (Rattus norvegicus [4]): 60%
Activity (Rattus norvegicus [5]): 31%
Activity (Rattus norvegicus [6]): 38%

COC(=O)C(Oc1ccc(Cl)c(C)c1)c1ccc(Oc2ccc(Cl)cc2)cc1 (configuration not stated)
Activity (Rattus norvegicus [1]): 39%
Activity (Rattus norvegicus [2]): 34%
Activity (Rattus norvegicus [3]): 34%
Activity (Rattus norvegicus [4]): 54%
Activity (Rattus norvegicus [5]): 39%
Activity (Rattus norvegicus [6]): 28%

COC(=O)C(Oc1ccc(C(C)(C)C)cc1Cl)c1ccc(Oc2ccc(Cl)cc2)cc1 (configuration not stated)
Activity (Rattus norvegicus [1]): 28%
Activity (Rattus norvegicus [2]): 29%
Activity (Rattus norvegicus [3]): 17%
Activity (Rattus norvegicus [4]): 64%
Activity (Rattus norvegicus [5]): 50%
Activity (Rattus norvegicus [6]): 25%

COC(=O)C(Oc1cccc(C(F)(F)F)c1)c1ccc(Oc2ccc(C#N)cc2)cc1 (configuration not stated)
Activity (Rattus norvegicus [1]): 32%
Activity (Rattus norvegicus [2]): 24%
Activity (Rattus norvegicus [3]): 12%
Activity (Rattus norvegicus [4]): 50%
Activity (Rattus norvegicus [5]): 34%
Activity (Rattus norvegicus [6]): -37%

COC(=O)C(Oc1ccc(Cl)cc1)c1ccc(Oc2ccc(C#N)cc2)cc1 (configuration not stated)
Activity (Rattus norvegicus [1]): 16%
Activity (Rattus norvegicus [2]): 19%
Activity (Rattus norvegicus [3]): 20%
Activity (Rattus norvegicus [4]): 71%
Activity (Rattus norvegicus [5]): 60%
Activity (Rattus norvegicus [6]): 50%

COC(=O)C(Oc1cccc2c1CCC2)c1ccc(Oc2ccc(Cl)cc2)cc1 (configuration not stated)
Activity (Rattus norvegicus [1]): 19%
Activity (Rattus norvegicus [2]): 10%
Activity (Rattus norvegicus [3]): 7%
Activity (Rattus norvegicus [4]): 17%
Activity (Rattus norvegicus [5]): -8%
Activity (Rattus norvegicus [6]): -39%

COC(=O)C(Oc1ccc(C(C)(C)C)cc1)c1ccc(Oc2cccc(C(F)(F)F)c2)cc1 (configuration not stated)
Activity (Rattus norvegicus [1]): 26%
Activity (Rattus norvegicus [2]): 35%
Activity (Rattus norvegicus [3]): 12%
Activity (Rattus norvegicus [4]): 77%
Activity (Rattus norvegicus [5]): 70%
Activity (Rattus norvegicus [6]): 52%

COC(=O)C(Oc1ccc(C(C)(C)C)cc1)c1ccc(Oc2ccc(C#N)cc2)cc1 (configuration not stated)
Activity (Rattus norvegicus [1]): 13%
Activity (Rattus norvegicus [2]): 13%
Activity (Rattus norvegicus [3]): 16%
Activity (Rattus norvegicus [4]): 59%
Activity (Rattus norvegicus [5]): 63%
Activity (Rattus norvegicus [6]): 69%

COC(=O)C(Oc1ccc(Cl)c2cccnc12)c1ccc(Oc2ccc(Cl)cc2)cc1 (configuration not stated)
Activity (Rattus norvegicus [1]): 5%
Activity (Rattus norvegicus [2]): 4%
Activity (Rattus norvegicus [3]): 4%
Activity (Rattus norvegicus [4]): 5%
Activity (Rattus norvegicus [5]): 4%
Activity (Rattus norvegicus [6]): -3%

COC(=O)C(Oc1ccc(Cl)cc1)c1ccc(Oc2ccc(Cl)cc2)cc1 (configuration not stated)
Activity (Rattus norvegicus [1]): 33%
Activity (Rattus norvegicus [2]): 23%
Activity (Rattus norvegicus [3]): 16%
Activity (Rattus norvegicus [4]): 56%
Activity (Rattus norvegicus [5]): 48%
Activity (Rattus norvegicus [6]): 39%

COC(=O)C(Oc1ccccc1)c1ccc(Oc2ccccc2)cc1 (configuration not stated)
Activity (Rattus norvegicus [1]): 21%
Activity (Rattus norvegicus [2]): 19%
Activity (Rattus norvegicus [3]): 10%
Activity (Rattus norvegicus [4]): 58%
Activity (Rattus norvegicus [5]): 49%
Activity (Rattus norvegicus [6]): 46%

COC(=O)C(Oc1cccc(C(F)(F)F)c1)c1ccc(Oc2ccc(C(C)(C)C)cc2)cc1 (configuration not stated)
Activity (Rattus norvegicus [1]): 13%
Activity (Rattus norvegicus [2]): -4%
Activity (Rattus norvegicus [3]): -5%
Activity (Rattus norvegicus [4]): 19%
Activity (Rattus norvegicus [5]): -18%
Activity (Rattus norvegicus [6]): -12%

COC(=O)C(Oc1ccc(Cl)c2ccccc12)c1ccc(Oc2ccc(Cl)cc2)cc1 (configuration not stated)
Activity (Rattus norvegicus [1]): 11%
Activity (Rattus norvegicus [2]): -3%
Activity (Rattus norvegicus [3]): -18%
Activity (Rattus norvegicus [4]): 32%
Activity (Rattus norvegicus [5]): -8%
Activity (Rattus norvegicus [6]): -15%

COC(=O)C(Oc1ccc(Cl)cc1)c1ccc(Oc2ccc(S(C)(=O)=O)cc2)cc1 (configuration not stated)
Activity (Rattus norvegicus [1]): 15%
Activity (Rattus norvegicus [2]): -1%
Activity (Rattus norvegicus [3]): 8%
Activity (Rattus norvegicus [4]): 22%
Activity (Rattus norvegicus [5]): -11%
Activity (Rattus norvegicus [6]): 11%

O=C(O)C(Oc1ccccc1)c1ccc(Oc2ccccc2)cc1 (configuration not stated)
Activity (Rattus norvegicus [1]): 22%
Activity (Rattus norvegicus [2]): 15%
Activity (Rattus norvegicus [3]): 21%
Activity (Rattus norvegicus [4]): 51%
Activity (Rattus norvegicus [5]): 37%
Activity (Rattus norvegicus [6]): 3%

COC(=O)C(Oc1ccc(F)cc1)c1ccc(Sc2ccc(Cl)cc2)cc1 (configuration not stated)
Activity (Rattus norvegicus [1]): 22%
Activity (Rattus norvegicus [2]): 23%
Activity (Rattus norvegicus [3]): 21%
Activity (Rattus norvegicus [4]): 36%
Activity (Rattus norvegicus [5]): 18%
Activity (Rattus norvegicus [6]): 1%

COC(=O)C(Oc1ccccc1)c1ccc(Oc2ccc(Cl)cc2)cc1 (configuration not stated)
Activity (Rattus norvegicus [1]): 31%
Activity (Rattus norvegicus [2]): 18%
Activity (Rattus norvegicus [3]): 18%
Activity (Rattus norvegicus [4]): 68%
Activity (Rattus norvegicus [5]): 67%
Activity (Rattus norvegicus [6]): 77%

CCOP(=O)(OCC)C(Oc1ccc(Cl)cc1)(C(=O)OC)c1ccc(Oc2ccc(Cl)cc2)cc1 (configuration not stated)
Activity (Rattus norvegicus [1]): 43%
Activity (Rattus norvegicus [2]): 27%
Activity (Rattus norvegicus [3]): 23%
Activity (Rattus norvegicus [4]): 60%
Activity (Rattus norvegicus [5]): 44%
Activity (Rattus norvegicus [6]): 18%

COC(=O)C(Oc1ccc(C23CC4CC(CC(C4)C2)C3)cc1)c1ccc(Oc2ccc(Cl)cc2)cc1 (configuration not stated)
Activity (Rattus norvegicus [1]): 3%
Activity (Rattus norvegicus [2]): 16%
Activity (Rattus norvegicus [3]): 14%
Activity (Rattus norvegicus [4]): 17%
Activity (Rattus norvegicus [5]): 29%
Activity (Rattus norvegicus [6]): 11%
